Source: PMC9057764 (RSC Advances, 2020)
Entries after “also recorded” stand apart in the source; their conditions may differ. Like-named read-outs stand apart in the source and are kept apart here.

Tests used:
CCRF-CEM [1] = experiment: NCI five-dose screen, leukemia; format: cell-based; settings: Homo sapiens
Method in brief: (§1)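 This was the NCI five-dose screen on the 60-cell-line human cancer panel, covering nine tumour types. It was given to compounds that met the single-dose criteria. GI50 is the concentration giving 50% growth inhibition, TGI the concentration giving 100% growth inhibition, and LC50 the concentration giving 50% lethality. MG-MID is the mean over all cell lines tested.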

K-562 [2] = experiment: NCI five-dose screen, leukemia; format: cell-based; settings: Homo sapiens, K562
Method in brief: as §1

MOLT-4 [3] = experiment: NCI five-dose screen, leukemia; format: cell-based; settings: Homo sapiens
Method in brief: as §1

RPMI-8226 = experiment: NCI five-dose screen, leukemia; format: cell-based; settings: Homo sapiens; for GI50: RPMI-8226
Method in brief: as §1

SR [4] = experiment: NCI five-dose screen, leukemia; format: cell-based; settings: Homo sapiens
Method in brief: as §1

COLO 205 = experiment: NCI five-dose screen, colon cancer; format: cell-based; settings: Homo sapiens; for GI50: COLO 205; for CC50: COLO 205, read-out: LC50
Method in brief: as §1

HCC-2998 [5] = experiment: NCI five-dose screen, colon cancer; format: cell-based; settings: Homo sapiens; for GI50: HCC 2998; for CC50: HCC 2998, read-out: LC50
Method in brief: as §1

HCT-116 [6] = experiment: NCI five-dose screen, colon cancer; format: cell-based; settings: Homo sapiens; for GI50: HCT-116
Method in brief: as §1

HCT-15 [7] = experiment: NCI five-dose screen, colon cancer; format: cell-based; settings: Homo sapiens; for GI50: HCT-15
Method in brief: as §1

HT29 [8] = experiment: NCI five-dose screen, colon cancer; format: cell-based; settings: Homo sapiens, HT-29
Method in brief: as §1

KM12 [9] = experiment: NCI five-dose screen, colon cancer; format: cell-based; settings: Homo sapiens; for GI50: KM12
Method in brief: as §1

SW-620 [10] = experiment: NCI five-dose screen, colon cancer; format: cell-based; settings: Homo sapiens; for GI50: SW-620
Method in brief: as §1

SR [11] = experiment: NCI single dose; format: cell-based; settings: Homo sapiens, read-out: percent growth inhibition
Method in brief: (§2)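 This was the NCI primary screen: test compound at one concentration of 10 μM against the 60-cell-line human cancer panel, covering leukemia, NSCLC, melanoma, colon, CNS, ovarian, renal, prostate and breast lines. The read-out was percent growth inhibition for each cell line. Compounds meeting the threshold went on to the five-dose screen.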

60 cancer cell lines = experiment: NCI single dose; format: cell-based, human; settings: for GI% values, range over cell lines: 10 μM, range over the leukemia and colon cancer cell lines of Table 2; for inhibition at 10 µM: Homo sapiens, read-out: Mean percent growth inhibition (MPGI)
Method in brief: as §2

panel of 60 cell lines = experiment: NCI five-dose screen, whole panel; format: cell-based; settings: Homo sapiens; for CC50: read-out: Median LC50 (MG-MID)
Method in brief: as §1

[12] = Cytotoxicity in normal cells; format: cell-based, human; settings: human, WI-38 normal fibroblasts
Method in brief: (§3)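 Normal human WI-38 fibroblasts were exposed to a concentration series of test compound, with doxorubicin as positive control and three wells per concentration. IC50 came from dose–response curves averaged over two parallel experiments and is given as mean ± SEM versus untreated cells. Selectivity index = WI-38 IC50 / median GI50 from the NCI cancer panel.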

[13] = system: human normal fibroblasts (WI-38); experiment: Cytotoxicity in normal cells; format: cell-based; settings: SI = WI-38 IC50/median GI50
Method in brief: as §3

p53 = experiment: Gene expression by real time PCR in HepG2; format: cell-based; settings: Homo sapiens, HepG2, 8 h, read-out: p53 expression, fold induction from untreated cells
Method in brief: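 HepG2 cells treated with test compound; p53 transcript measured within a panel that also covered cdk1, caspase 3, topoII and txnrd1, and expressed relative to untreated cells. Values given as mean ± SEM of two independent experiments, with significance set at p < 0.05 versus untreated cells.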

HL-60 (TB) = experiment: cells; settings: Homo sapiens; for GI50: HL-60
HT29 [14] = experiment: NCI single dose; format: cell-based; settings: Homo sapiens, HT-29, read-out: percent growth inhibition
Method in brief: as §2

[15] = system: cyclin-dependent kinase 1 (cdk1); experiment: Gene expression by real time PCR in HepG2; format: cell-based; settings: HepG2, approximate value in text
[16] = system: topoisomerase II (topoII); experiment: Gene expression by real time PCR in HepG2; format: cell-based; settings: HepG2, approximate value in text
[17] = system: topoisomerase II (Topo II); experiment: Topo II concentration in HepG2 cells, sandwich ELISA; format: cell-based; settings: HepG2, IC50 concentrations, 8 hours, ELISA (Fig. 5A)
Method in brief: (§4)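 HepG2 cells were treated with test compound, with doxorubicin as reference. Cellular p38 MAPK and Topo II protein concentrations were then measured with commercial sandwich ELISA kits. Each compound had three wells, and the experiment was run twice. Values are mean ± SEM, with significance tested against untreated cells.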

[18] = system: p38 mitogen-activated protein kinase (MAPK); experiment: MAPK concentration in HepG2 cells, sandwich ELISA; format: cell-based; settings: HepG2, IC50 concentrations, 8 hours, ELISA (Fig. 5C)
Method in brief: as §4

cleaved caspase-3 = experiment: Active cleaved caspase 3 activity in HepG2 cells; format: cell-based; settings: for effect on activity of cleaved active caspase 3: HepG2 (Fig. 5B)
CCRF-CEM [19] = experiment: NCI single dose; format: cell-based; settings: Homo sapiens, read-out: percent growth inhibition
Method in brief: as §2

K-562 [20] = experiment: NCI single dose; format: cell-based; settings: Homo sapiens, K562, read-out: percent growth inhibition
Method in brief: as §2

MOLT-4 [21] = experiment: NCI single dose; format: cell-based; settings: Homo sapiens, MOLT-4, read-out: percent growth inhibition
Method in brief: as §2

HCC-2998 [22] = experiment: NCI single dose; format: cell-based; settings: Homo sapiens, HCC 2998, read-out: percent growth inhibition
Method in brief: as §2

HCT-116 [23] = experiment: NCI single dose; format: cell-based; settings: Homo sapiens, HCT-116, read-out: percent growth inhibition
Method in brief: as §2

HCT-15 [24] = experiment: NCI single dose; format: cell-based; settings: Homo sapiens, HCT-15, read-out: percent growth inhibition
Method in brief: as §2

KM12 [25] = experiment: NCI single dose; format: cell-based; settings: Homo sapiens, KM12, read-out: percent growth inhibition
Method in brief: as §2

SW-620 [26] = experiment: NCI single dose; format: cell-based; settings: Homo sapiens, SW-620, read-out: percent growth inhibition
Method in brief: as §2

COc1ccc(-c2ccc(-c3ccc(C(=N)N)nc3)s2)cc1.Cl [Compound 4a, 5-[5-(4-Methoxyphenyl)thiophen-2-yl]picolinamidine hydrochloride salt]
GI50 (CCRF-CEM [1]): 1430 nM
GI50 (K-562 [2]): 1090 nM
GI50 (MOLT-4 [3]): 1900 nM
GI50 (RPMI-8226): 2130 nM
GI50 (SR [4]): 340 nM
GI50 (COLO 205): 1890 nM
CC50 (COLO 205): 8130 nM
GI50 (HCC-2998 [5]): 1820 nM
CC50 (HCC-2998 [5]): 6380 nM
GI50 (HCT-116 [6]): 1620 nM
GI50 (HCT-15 [7]): 1270 nM
CC50 (HCT-15 [7]; HCT-15, read-out: LC50): 5710 nM
GI50 (HT29 [8]): 880 nM
GI50 (KM12 [9]): 1810 nM
CC50 (KM12 [9]; KM12, read-out: LC50): 6030 nM
GI50 (SW-620 [10]): 430 nM
CC50 (SW-620 [10]; SW-620, read-out: LC50): 4980 nM
inhibition at 10 µM (SR [11]): 99.7%
GI% values, range over cell lines (60 cancer cell lines): −7.17 to −86.03%
inhibition at 10 µM (60 cancer cell lines): -28.8%
GI50 (panel of 60 cell lines; read-out: Median GI50 (MG-MID)): 1620 nM
CC50 (panel of 60 cell lines): 8120 nM
IC50 at 48 h [12]: 21100 ± 3100 nM
selectivity index (SI) [13]: 13.0
fold induction at 0.1 µM (p53): 1.19 ± 0.43
GI50 (HL-60 (TB)): 1780 nM

COc1ccc(-c2ccc(-c3ccc(C(=N)N)nc3)s2)cc1Cl.Cl [Compound 4b, 5-[5-(3-Chloro-4-methoxyphenyl)thiophen-2-yl]picolinamidine hydrochloride salt]
GI50 (CCRF-CEM [1]): 1180 nM
GI50 (K-562 [2]): 900 nM
GI50 (MOLT-4 [3]): 1720 nM
GI50 (RPMI-8226): 2250 nM
GI50 (SR [4]): 580 nM
GI50 (COLO 205): 1940 nM
GI50 (HCC-2998 [5]): 1860 nM
GI50 (HCT-116 [6]): 1820 nM
GI50 (HCT-15 [7]): 1570 nM
GI50 (HT29 [8]): 1350 nM
GI50 (KM12 [9]): 1810 nM
GI50 (SW-620 [10]): 1790 nM
inhibition at 10 µM (HT29 [14]): 97.5%
GI% values, range over cell lines (60 cancer cell lines): −7.17 to −86.03%
inhibition at 10 µM (60 cancer cell lines): -19.9%
GI50 (panel of 60 cell lines; read-out: Median GI50 (MG-MID)): 1730 nM
CC50 (panel of 60 cell lines): 8310 nM
IC50 at 48 h [12]: 23700 ± 2500 nM
selectivity index (SI) [13]: 13.7
fold induction at 0.1 µM (p53): 1.03 ± 0.08
magnitude of downregulation of cdk1 expression [15]: ~50%
magnitude of downregulation of topoII expression [16]: ~50%
effect on concentration of Topo II protein [17]: significant reduction; also recorded: significantly downregulate
effect on concentration of MAPK protein [18]: significant reduction
effect on activity of cleaved active caspase 3 (cleaved caspase-3): devoid of any effect
GI50 (HL-60 (TB)): 1660 nM

COc1cc(-c2ccc(-c3ccc(C(=N)N)nc3)s2)cc(OC)c1OC.Cl [Compound 4c, 5-[5-(3,4,5-Trimethoxyphenyl)thiophen-2-yl]picolinamidine hydrochloride salt]
GI50 (CCRF-CEM [1]): 2490 nM
GI50 (K-562 [2]): 1390 nM
GI50 (MOLT-4 [3]): 2530 nM
GI50 (RPMI-8226): 1670 nM
CC50 (RPMI-8226; RPMI-8226, read-out: LC50): 9400 nM
GI50 (SR [4]): 2480 nM
GI50 (COLO 205): 1600 nM
CC50 (COLO 205): 6660 nM
GI50 (HCC-2998 [5]): 2000 nM
CC50 (HCC-2998 [5]): 7610 nM
GI50 (HCT-116 [6]): 1470 nM
CC50 (HCT-116 [6]; HCT-116, read-out: LC50): 5600 nM
GI50 (HCT-15 [7]): 2180 nM
GI50 (HT29 [8]): 1370 nM
GI50 (KM12 [9]): 2780 nM
GI50 (SW-620 [10]): 2090 nM
inhibition at 10 µM (CCRF-CEM [19]): 89.1%
inhibition at 10 µM (K-562 [20]): 94.4%
inhibition at 10 µM (MOLT-4 [21]): 76.2%
inhibition at 10 µM (SR [11]): 93.7%
inhibition at 10 µM (HCC-2998 [22]): 87.9%
inhibition at 10 µM (HCT-116 [23]): 99%
inhibition at 10 µM (HCT-15 [24]): 78.6%
inhibition at 10 µM (HT29 [14]): 85.8%
inhibition at 10 µM (KM12 [25]): 50.9%
inhibition at 10 µM (SW-620 [26]): 70.8%
GI% values, range over cell lines (60 cancer cell lines): 50.93 to 99.05%
inhibition at 10 µM (60 cancer cell lines): 52.6%
GI50 (panel of 60 cell lines; read-out: GI50, range over cell lines): 1370 to 2780 nM
GI50 (panel of 60 cell lines; read-out: Median GI50 (MG-MID)): 2390 nM
CC50 (panel of 60 cell lines): 19500 nM
IC50 at 48 h [12]: 51300 ± 9000 nM
selectivity index (SI) [13]: 21.5
fold induction at 0.1 µM (p53): 1.18 ± 0.1
magnitude of downregulation of cdk1 expression [15]: ~70%
magnitude of downregulation of topoII expression [16]: ~70%
effect on concentration of Topo II protein [17]: significant reduction; also recorded: significantly downregulate
effect on concentration of MAPK protein [18]: significant reduction
effect on activity of cleaved active caspase 3 (cleaved caspase-3): devoid of any effect
increase in cleaved caspase 3 enzyme activity (cleaved caspase-3; HepG2, did not achieve statistical significance (Fig. 5B)): ~60%
GI50 (HL-60 (TB)): 1870 nM
CC50 (HL-60 (TB); HL-60, read-out: LC50): 9440 nM

COc1cccc2c1C(=O)c1c(O)c3c(c(O)c1C2=O)C[C@@](O)(C(=O)CO)C[C@@H]3O[C@H]1C[C@H](N)[C@H](O)[C@H](C)O1 [Dox, Doxorubicin, reference compound]
IC50 at 48 h [12]: 2900 ± 800 nM
fold induction at 0.1 µM (p53): 3.14 ± 0.81
effect on concentration of Topo II protein [17]: significantly downregulate
